Reference: ChEMBL document CHEMBL1240299, “C3-symmetric peptide scaffolds are functional mimetics of trimeric CD40L” (Nat Chem Biol, 2005)
Active and inactive are the calls of the source. The rule behind the calls is not given here. Non-standard residues stand in square brackets, D forms with d. Residues, ends and D or L forms follow the SMILES beside them. Groups on a side chain read outwards from the residue. Ahx = NCCCCCC(=O)O

What was measured:
BL-41 [1] = experiment: Induction of apoptosis in CD40-positive human BL41 cells assessed as detection of phosphatidylserine expression using annexin V-FITC and propidium iodine staining by flow cytometry; format: functional, cell-based
Method in brief: (§1)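 BL41 Burkitt lymphoma cells in RPMI 1640 with 10% FBS were seeded at 5×10^5 ml⁻¹ and exposed to inducers at 37 °C (16 h). Apoptosis was read by flow cytometry, either as loss of DiOC₆(3) uptake (Δψm) or as annexin V–FITC/PI co-staining. Specific apoptosis % = (treated − control)×100/(100 − control). Values are means of three independent experiments.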

[2] = molecular target: T1, Tumor necrosis factor receptor superfamily member 5 (Homo sapiens, UniProt P25942); experiment: Inhibition of recombinant human CD40L:mouse CD8 tail binding to human CD40 by surface plasmon resonance method
T1 sequence (P25942 whole entry): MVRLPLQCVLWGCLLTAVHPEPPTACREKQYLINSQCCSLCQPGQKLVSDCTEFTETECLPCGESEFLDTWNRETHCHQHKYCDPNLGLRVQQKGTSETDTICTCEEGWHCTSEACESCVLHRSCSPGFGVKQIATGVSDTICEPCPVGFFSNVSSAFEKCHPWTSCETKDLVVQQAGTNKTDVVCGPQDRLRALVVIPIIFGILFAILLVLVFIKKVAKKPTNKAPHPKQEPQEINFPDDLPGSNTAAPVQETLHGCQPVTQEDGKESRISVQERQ
Method in brief: (§2)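 hCD40:mIg was captured on an anti-mouse Ig chip. A fixed amount of soluble hCD40L:CD8 was premixed with increasing ligand concentrations, and the mixtures were injected at 25 °C in HBS-EP, 30 µl min⁻¹, 5 min association and 5 min dissociation. Regeneration was 50 mM HCl. Inhibition of CD40L binding was taken from reference-subtracted sensorgrams.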

BL-41 [3] = experiment: Induction of apoptosis in CD40-positive human BL41 cells assessed as decrease in reduction in DiOC6 dye uptake after DAPI staining by epifluorescence microscopy; format: functional, cell-based
BL-41 [4] = experiment: Induction of apoptosis in CD40-positive human BL41 cells assessed as level of CD40 expression by mean fluorescence intensity; format: functional, cell-based
[5] = molecular target: T1, Tumor necrosis factor receptor superfamily member 5; experiment: Inhibition of recombinant human CD40L:mouse CD8 tail binding to human CD40 at 10 uM by surface plasmon resonance method; method in brief: as §2
BL-41 [6] = experiment: Induction of apoptosis in CD40-positive human BL41 cells assessed as decrease in mitochondrial membrane potential after 16 hrs by mean fluorescence intensity; format: functional, cell-based; method in brief: as §1
D1 [7] = experiment: Induction of interleukin-12 production in mouse D1 cells by RT-PCR method; format: functional, cell-based
Method in brief: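 D1 cells, precultured 48 h at 2×10^5 ml⁻¹, were given fresh medium containing inducers. After incubation, RNA was analysed by comparative RT-PCR for IL-12 p40 mRNA, with Gapdh as housekeeping control. LPS at 10 µg ml⁻¹ served as reference stimulus.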

A20 = experiment: Induction of apoptosis in mouse CD40-expressing mouse A20 cells assessed as decrease in mitochondrial membrane potential after 16 hrs by mean fluorescence intensity; format: functional, cell-based
Method in brief: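 Mouse A20 lymphoma cells treated at 37 °C and analysed by flow cytometry for reduced DiOC₆(3) uptake (loss of mitochondrial membrane potential). Result given as percentage specific apoptosis relative to untreated control cells.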

[8] = Activation of NF-kappaB pathway in mouse D1 cells assessed as increased degradation of IkappaBalpha protein by immunoblotting assay; format: functional, cell-based
Method in brief: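 D1 dendritic cells grown in IMDM with 10% FBS and 30% NIH/3T3 supernatant as GM-CSF source; 2×10^5 cells ml⁻¹ precultured 48 h, then fresh medium with inducers added. Cells washed, harvested in PBS/2 mM EDTA, lysed and immunoblotted for IκBα, with actin as loading reference; IκBα/actin band intensity ratio reported.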

D1 [9] = experiment: Induction of mouse D1 cell maturation assessed as CD54 expression at 5 to 10 uM after 48 hrs by flow cytometry in presence of 10 ug/ml LPS inhibitor polymyxin B; format: functional, cell-based
Method in brief: (§3)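 D1 cells (2×10^5 ml⁻¹, 48 h preculture) were treated 48 h with inducers in fresh medium. Assays were also run with polymyxin B present to exclude LPS-driven activation, and LPS at 10 µg ml⁻¹ was the reference stimulus. Cells were harvested in PBS/EDTA and surface maturation markers were measured by flow cytometry.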

[10] = molecular target: T2, Tumor necrosis factor receptor superfamily member 1B (Homo sapiens) (UniProt P20333); experiment: Binding affinity to human Tumor necrosis factor receptor 2 by surface plasmon resonance method
T2 sequence (whole entry): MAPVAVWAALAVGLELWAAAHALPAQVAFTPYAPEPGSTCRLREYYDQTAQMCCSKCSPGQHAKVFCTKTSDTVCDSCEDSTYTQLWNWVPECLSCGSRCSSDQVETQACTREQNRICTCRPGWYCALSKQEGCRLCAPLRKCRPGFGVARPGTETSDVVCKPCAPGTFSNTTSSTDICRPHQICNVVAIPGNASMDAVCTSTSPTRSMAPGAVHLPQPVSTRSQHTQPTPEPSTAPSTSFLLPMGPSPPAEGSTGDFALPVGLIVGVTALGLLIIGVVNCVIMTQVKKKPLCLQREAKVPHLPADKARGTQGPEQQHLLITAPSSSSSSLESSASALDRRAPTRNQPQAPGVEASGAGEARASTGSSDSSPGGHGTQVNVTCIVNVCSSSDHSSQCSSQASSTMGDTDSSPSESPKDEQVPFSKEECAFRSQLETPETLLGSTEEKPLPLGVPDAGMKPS
Method in brief: (§4)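 TNFR:Fc fusion proteins were captured on an anti-Ig-coated CM5 chip at equivalent protein mass. An irrelevant IgG2a served as control surface. Ligands were injected at several concentrations at 25 °C in HBS-EP running buffer, pH 7.4, 30 µl min⁻¹ flow, 5 min association and 5 min dissociation, with 50 mM HCl regeneration. Reference-subtracted sensorgrams were fitted to binding models.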

[11] = molecular target: T3, Tumor necrosis factor receptor superfamily member 1A (Homo sapiens) (UniProt P19438); experiment: Binding affinity to human TNFR1 by surface plasmon resonance method; method in brief: as §4
T3 sequence (whole entry): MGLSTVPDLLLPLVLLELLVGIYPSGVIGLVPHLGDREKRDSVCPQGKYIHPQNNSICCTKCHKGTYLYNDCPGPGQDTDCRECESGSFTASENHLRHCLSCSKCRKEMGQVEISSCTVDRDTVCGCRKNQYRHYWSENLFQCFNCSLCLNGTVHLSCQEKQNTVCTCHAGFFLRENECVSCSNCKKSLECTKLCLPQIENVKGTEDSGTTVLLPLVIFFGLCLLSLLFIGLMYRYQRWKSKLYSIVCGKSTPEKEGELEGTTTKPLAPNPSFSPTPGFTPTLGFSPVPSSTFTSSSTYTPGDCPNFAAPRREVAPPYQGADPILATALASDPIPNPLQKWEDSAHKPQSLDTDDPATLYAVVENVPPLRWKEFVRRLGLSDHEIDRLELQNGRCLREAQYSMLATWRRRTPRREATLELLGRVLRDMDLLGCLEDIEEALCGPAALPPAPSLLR

[12] = molecular target: Tumor necrosis factor receptor superfamily member 3 (Homo sapiens) (UniProt P36941); experiment: Binding affinity to human lymphotoxin beta receptor by surface plasmon resonance method
Sequence of Tumor necrosis factor receptor superfamily member 3 (Homo sapiens) (P36941 whole entry, the tested form may be a part): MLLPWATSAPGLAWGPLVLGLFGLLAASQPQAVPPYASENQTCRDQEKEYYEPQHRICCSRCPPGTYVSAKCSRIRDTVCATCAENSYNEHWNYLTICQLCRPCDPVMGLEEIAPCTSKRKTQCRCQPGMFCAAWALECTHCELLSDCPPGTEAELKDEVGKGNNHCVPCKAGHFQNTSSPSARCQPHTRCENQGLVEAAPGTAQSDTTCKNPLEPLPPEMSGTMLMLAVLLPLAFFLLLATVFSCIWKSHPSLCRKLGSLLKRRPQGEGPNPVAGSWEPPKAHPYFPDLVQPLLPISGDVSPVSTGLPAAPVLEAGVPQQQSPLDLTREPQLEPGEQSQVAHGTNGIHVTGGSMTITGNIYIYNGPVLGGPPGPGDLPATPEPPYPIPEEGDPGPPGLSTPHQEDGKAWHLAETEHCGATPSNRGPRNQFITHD
Method in brief: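 TNFR:Fc fusion captured at 5 µl min⁻¹ on a CM5 chip precoated by amine coupling with rabbit anti-mouse Ig or goat anti-human Ig (~10,000 RU). Mimetics injected at several concentrations at 30 µl min⁻¹, 5 min association and 5 min dissociation, 25 °C, HBS-EP pH 7.4. Regeneration 30 s with 50 mM HCl. Control-channel sensorgrams subtracted and fitted to binding models.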

[13] = molecular target: T4, Tumor necrosis factor receptor superfamily member 17 (Mus musculus) (UniProt O88472); experiment: Binding affinity to mouse B-cell maturation protein by surface plasmon resonance method; method in brief: as §4
T4 sequence (whole entry): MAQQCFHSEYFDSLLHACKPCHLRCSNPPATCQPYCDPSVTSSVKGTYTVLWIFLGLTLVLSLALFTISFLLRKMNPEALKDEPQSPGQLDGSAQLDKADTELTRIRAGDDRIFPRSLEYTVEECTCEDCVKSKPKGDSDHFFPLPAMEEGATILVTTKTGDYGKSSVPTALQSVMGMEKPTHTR

[14] = molecular target: Tumor necrosis factor receptor superfamily member 10A (Homo sapiens) (UniProt O00220); experiment: Binding affinity to human TNF-related apoptosis-inducing ligand receptor 1 by surface plasmon resonance method; method in brief: as §4
Sequence of Tumor necrosis factor receptor superfamily member 10A (Homo sapiens) (O00220 whole entry): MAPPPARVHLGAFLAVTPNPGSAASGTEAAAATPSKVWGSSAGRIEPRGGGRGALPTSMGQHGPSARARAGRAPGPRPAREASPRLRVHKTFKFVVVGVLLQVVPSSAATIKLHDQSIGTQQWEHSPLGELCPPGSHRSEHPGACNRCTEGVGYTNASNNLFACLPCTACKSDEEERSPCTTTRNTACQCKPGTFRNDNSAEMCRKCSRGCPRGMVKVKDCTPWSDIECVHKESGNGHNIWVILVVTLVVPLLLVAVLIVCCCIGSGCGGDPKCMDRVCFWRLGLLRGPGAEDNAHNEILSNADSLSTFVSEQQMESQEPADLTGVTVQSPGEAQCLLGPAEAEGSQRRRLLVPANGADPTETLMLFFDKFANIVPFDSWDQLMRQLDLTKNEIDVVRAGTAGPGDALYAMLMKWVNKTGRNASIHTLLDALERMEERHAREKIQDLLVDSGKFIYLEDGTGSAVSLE

D1 [15] = experiment: Induction of mouse D1 cell maturation assessed as CD80 expression at 5 to 10 uM after 48 hrs by flow cytometry in presence of 10 ug/ml LPS inhibitor polymyxin B; format: functional, cell-based; method in brief: as §3
D1 [16] = experiment: Induction of mouse D1 cell maturation assessed as CD86 expression at 5 to 10 uM after 48 hrs by flow cytometry in presence of 10 ug/ml LPS inhibitor polymyxin B; format: functional, cell-based; method in brief: as §3
[17] = molecular target: T5, Tumor necrosis factor receptor superfamily member EDAR (Homo sapiens) (UniProt Q9UNE0); experiment: Binding affinity to human Ectodysplasin-A receptor by surface plasmon resonance method; method in brief: as §4
T5 sequence (whole entry): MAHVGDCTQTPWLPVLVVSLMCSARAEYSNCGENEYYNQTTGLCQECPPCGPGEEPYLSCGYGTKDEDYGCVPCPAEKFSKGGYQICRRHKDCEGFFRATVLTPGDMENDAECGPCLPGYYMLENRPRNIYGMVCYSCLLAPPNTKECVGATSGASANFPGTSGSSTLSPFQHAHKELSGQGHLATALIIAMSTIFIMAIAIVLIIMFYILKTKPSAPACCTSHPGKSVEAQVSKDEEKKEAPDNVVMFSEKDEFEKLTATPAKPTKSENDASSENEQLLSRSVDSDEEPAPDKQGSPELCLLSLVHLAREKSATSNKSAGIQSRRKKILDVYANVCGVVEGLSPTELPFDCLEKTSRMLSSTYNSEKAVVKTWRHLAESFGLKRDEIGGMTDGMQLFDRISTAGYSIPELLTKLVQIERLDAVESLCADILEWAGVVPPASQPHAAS

BL-41 [18] = experiment: Induction of apoptosis in CD40-positive human BL41 cells assessed as reduction in DiOC6 dye uptake after DAPI staining

Row | SMILES | Activity (BL-41 [1]) | IC50 [2] [nM] | Activity (BL-41 [3]) | Activity (BL-41 [4]) | inhibition [5] [%] | Activity (BL-41 [6]) | Activity (D1 [7]) | Activity (A20) | Activity [8] | Activity (D1 [9]) | Activity [10] | Activity [11] | Activity [12] | Activity [13] | Activity [14] | Activity (D1 [15]) | Activity (D1 [16]) | Activity [17] | inhibition [2] | Activity (BL-41 [18])
1 | NCCCC[C@H](N)C(=O)NCC(=O)N[C@@H](Cc1ccc(O)cc1)C(=O)N[C@@H](Cc1ccc(O)cc1)C(=O)NCCCCCC(=O)NCCCOCC(COCCCNC(=O)CCCCCNC(=O)[C@H](Cc1ccc(O)cc1)NC(=O)[C@H](Cc1ccc(O)cc1)NC(=O)CNC(=O)[C@@H](N)CCCCN)(COCCCNC(=O)CCCCCNC(=O)[C@H](Cc1ccc(O)cc1)NC(=O)[C@H](Cc1ccc(O)cc1)NC(=O)CNC(=O)[C@@H](N)CCCCN)NC(=O)CCC(N)=O | inactive | > 10000 | inactive | inactive | 20 | inactive | – | – | – | – | – | – | – | – | – | – | – | – | – | –
2 | C[C@H]1NC(=O)[C@H](CCCCNC(=O)CCCCCNC(=O)[C@H](Cc2ccc(O)cc2)NC(=O)[C@H](Cc2ccc(O)cc2)NC(=O)CNC(=O)[C@@H](N)CCCCN)NC(=O)[C@@H](C)NC(=O)[C@H](CCCCNC(=O)CCCCCNC(=O)[C@H](Cc2ccc(O)cc2)NC(=O)[C@H](Cc2ccc(O)cc2)NC(=O)CNC(=O)[C@@H](N)CCCCN)NC(=O)[C@@H](C)NC(=O)[C@H](CCCCNC(=O)CCCCCNC(=O)[C@H](Cc2ccc(O)cc2)NC(=O)[C@H](Cc2ccc(O)cc2)NC(=O)CNC(=O)[C@@H](N)CCCCN)NC1=O (cyclo(K([Ahx-Tyr-Tyr-Gly-Lys])[dA]K([Ahx-Tyr-Tyr-Gly-Lys])[dA]K([Ahx-Tyr-Tyr-Gly-Lys])[dA])) | Active | 78 | Active | Active | – | Active | Active | Active | Active | Active | inactive | inactive | inactive | inactive | inactive | Active | Active | inactive | – | –
3 | NCCCC[C@H](N)C(=O)NCC(=O)N[C@@H](Cc1ccc(O)cc1)C(=O)N[C@@H](Cc1ccc(O)cc1)C(=O)NCCCCCC(=O)O (H-KGYY[Ahx]-OH) | inactive | – | inactive | inactive | – | inactive | – | – | – | inactive | – | – | – | – | – | inactive | inactive | – | inactive | –
4 | C[C@H]1NC(=O)[C@H](CCCCN)NC(=O)[C@@H](C)NC(=O)[C@H](CCCCN)NC(=O)[C@@H](C)NC(=O)[C@H](CCCCN)NC1=O | inactive | – | inactive | inactive | – | inactive | – | – | – | inactive | – | – | – | – | – | inactive | inactive | – | inactive | –
5 | NCCCC[C@H](N)C(=O)NCC(=O)N[C@@H](Cc1ccc(O)cc1)C(=O)N[C@@H](Cc1ccc(O)cc1)C(=O)NCCCCCC(=O)NCCCC[C@@H]1CNC(=O)C[C@H](CCCCNC(=O)CCCCCNC(=O)[C@H](Cc2ccc(O)cc2)NC(=O)[C@H](Cc2ccc(O)cc2)NC(=O)CNC(=O)[C@@H](N)CCCCN)NC[C@H](CCCCNC(=O)CCCCCNC(=O)[C@H](Cc2ccc(O)cc2)NC(=O)[C@H](Cc2ccc(O)cc2)NC(=O)CNC(=O)[C@@H](N)CCCCN)NC(=O)C1 | Active | 50 | Active | Active | – | Active | – | – | – | – | – | – | – | – | – | – | – | – | – | Active
6 | C[C@@H](NC(=O)[C@H](CCCCNC(=O)CCCCCNC(=O)[C@H](Cc1ccc(O)cc1)NC(=O)[C@H](Cc1ccc(O)cc1)NC(=O)CNC(=O)[C@@H](N)CCCCN)NC(=O)[C@@H](C)NC(=O)[C@H](CCCCNC(=O)CCCCCNC(=O)[C@H](Cc1ccc(O)cc1)NC(=O)[C@H](Cc1ccc(O)cc1)NC(=O)CNC(=O)[C@@H](N)CCCCN)NC(=O)[C@@H](C)NC(=O)[C@@H](N)CCCCNC(=O)CCCCCNC(=O)[C@H](Cc1ccc(O)cc1)NC(=O)[C@H](Cc1ccc(O)cc1)NC(=O)CNC(=O)[C@@H](N)CCCCN)C(=O)O | inactive | – | inactive | inactive | – | inactive | – | – | – | inactive | – | – | – | – | – | inactive | inactive | – | inactive | –
